Screening results as filed in PubChem.
Compounds with a hit are over-represented: about 3.5% of the library has one in this group of screens.
MrgX1 agonist = human MrgX1 receptor agonism, primary screen; Q96LB2; MrgX1-HEK293 cells, Fluo-4 calcium fluorescence, agonist mode; stronger effect = higher value; B-score at 10 µM; 310,000 tested, 0.44% active;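 active means calcium response B-score plate-corrected fluorescence ratio at least 3 library SD, with starting fluorescence B-score inside 5 SD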
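Test system: HEK293 cells stably expressing human MrgX1 receptor; amount: 15,000 cells per well; doses: compound delivered in addition one of three; times: overnight plating before 1 h dye loading; detection: Fluo-4 NW calcium-flux fluorescence, kinetic read; read-out basis: B-scored fluorescence response ratio; controls: positive and negative controls per plate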
MrgX1 antag = blocks BAM8-22 activation of human MrgX1 receptor; Q96LB2; 310,000 tested, 1.3% active; AID 588676; B-score at 10 µM; MRGX1-HEK293 calcium flux, Fluo-4, BAM8-22 antagonism; stronger effect = lower value;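 active means calcium-response B-score plate-corrected more than 3 library SD below zero, starting fluorescence within 5 deviations, no agonist response on first addition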;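 further: peak minus trough fluorescence over baseline after final BAM8-22 challenge near maximal dose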
RGS4 act = RGS4 potentiation or activation; B-score at 10 µM; HEK293 M3R/inducible RGS4, carbachol calcium flux Fluo4; stronger effect = lower value; 310,000 tested, 0.92% active;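 active means B-score of the integrated calcium signal more than 4 SD below the library mean, with starting fluorescence not abnormally high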;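 further: negative B-score means reduced calcium response which marks RGS4 activation or potentiation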
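Reagent: ECmax carbachol challenge; Test system: M3R-expressing HEK293 line, RGS4 induced by doxycycline; Schedule: overnight RGS4 induction, 30 min dye load 37 °C, 20 min compound RT; Detection: calcium dye Fluo4 fluorescence; Read-out: Agonist-evoked peak-minus-minimum fluorescence over baseline, integrated ratio, B score.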
RGS4 block = inhibitors of human RGS4; AID 463165; B-score at 10 µM; 310,000 tested, 0.45% active; HEK293 M3R/RGS4 inducible, Fluo-4 calcium flux; stronger effect = higher value; triggered by carbachol at its EC20; P49798;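 active means B-score, a plate-corrected calcium signal, over three deviations above library mean, with baseline fluorescence within five deviations of library mean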;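 further: RGS4 expression induced by doxycycline in cells with stable M3 receptor; B-score is computed from the integrated fluorescence ratio over baseline after carbachol; higher B-score means a larger calcium signal and so more RGS4 inhibition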
Target sequence (P49798 whole entry, looked up): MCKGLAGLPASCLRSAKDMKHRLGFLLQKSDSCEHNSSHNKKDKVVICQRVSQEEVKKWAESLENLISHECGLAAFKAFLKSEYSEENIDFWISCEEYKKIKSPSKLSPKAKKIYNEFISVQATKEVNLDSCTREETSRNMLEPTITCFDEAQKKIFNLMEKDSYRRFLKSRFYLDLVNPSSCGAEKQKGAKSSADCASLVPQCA
MrgX1 PAM = human MrgX1 positive allosteric modulation, primary screen | Q96LB2 | MrgX1-HEK293, Fluo-4 calcium flux, FDSS; stronger effect = higher value | B-score at 10 µM | 310,000 tested, 0.63% active | AID 588675;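 active means plate-corrected calcium response at least 3 library SD above typical, normal starting fluorescence, not activating the receptor alone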;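 further: compound read alongside a low EC10 to EC30 dose of BAM8-22 agonist; peak minus trough fluorescence over baseline measured at the second addition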
An asterisk follows results filed as active; i = inactive; . = no result given.

SMILES | MrgX1 agonist | MrgX1 antag | RGS4 act | RGS4 block | MrgX1 PAM
C=C(C)COc1ccc(-c2[nH]ncc2-c2ccc(OC)cc2)c(O)c1 | i | i | i | i | i
COCC(=O)Nc1ccc(C(=O)Nc2ccccc2Cl)cc1 | i | i | i | i | i
O=C(Cn1c(=S)[nH]c2ccccc2c1=O)NCCc1ccccc1 | i | i | i | i | i
c1ccc(-c2cn3nc4c(nc3n2)CCCC4)cc1 | i | i | -7* | i | i
CCC(c1nnc(SCC(=O)Nc2cc(S(C)(=O)=O)ccc2Cl)n1Cc1ccccc1)N(C)C (stereo not given) | i | i | i | i | i
CCC(=O)OCCNc1cc(SCCC(=O)OC)c2nonc2c1[N+](=O)[O-] | i | i | i | i | i
O=C(O)C1Nc2ccc(C(F)(F)F)cc2C2OCCC12 (stereo not given) | i | i | i | i | i
Cc1ccc(-c2nnc(SCC(=O)NC3CCCC3)n2C)cc1 | i | i | i | i | i
CC(=O)Cn1ncc(Br)c(Br)c1=O | . | . | i | i | .
Cc1cccc(-c2cc(C(=O)Nc3c(C)n(C)n(-c4ccccc4)c3=O)c3ccccc3n2)c1 | i | i | -8.5* | i | 6.6*
CCOC(=O)c1c(CSC(=N)N)n(-c2ccc(C)cc2)c2cc(Br)c(OC(C)=O)cc12 | i | -7.6* | i | i | i
O=C(/C=C/c1cc[n+](CC(=O)c2ccc3cccc4c3c2CC4)cc1)c1ccc2cccc3c2c1CC3 | i | i | i | i | i
CC1=CSC2=NC(=O)/C(=C\c3cccn3-c3ccccc3)C(=N)N12 | i | i | i | i | 8.8*
N/C(=N\OC(=O)c1cccnc1)c1ccc(Cl)cc1Cl | i | -4.6* | i | i | i
O=C(NCCc1cscn1)C1CCC(=O)N(Cc2ccc(Cl)cc2)C1 (stereo not given) | i | i | i | i | i
O=C(Nc1cc(C(F)(F)F)ccc1N1CCOCC1)c1ccc(F)cc1 | i | i | i | i | i
Cc1c(CC(=O)O)c(=O)oc2cc(OCc3ccc(Cl)cc3)ccc12 | i | i | i | i | i
COC(=O)c1ccc(C2SCC(=O)N2Cc2ccccc2)cc1 (stereo not given) | i | i | i | i | i
CCCN(CCC)CCNC(=O)CN1C(=O)COc2ccc(S(=O)(=O)N3CCOCC3)cc21 | i | i | i | i | i
COc1ccc(/C=N/NC(=O)c2ccc3ccccc3c2)cc1OS(=O)(=O)c1ccc(NC(C)=O)cc1 | i | i | -9.3* | i | i
CCNC(=O)NCCNC(=O)c1cc(OCC(F)(F)F)ccc1OCC(F)(F)F | i | -5.5* | i | i | i
CSc1cccc(NC(=O)C2CCN(S(=O)(=O)c3ccc(F)cc3)CC2)c1 | i | i | i | i | i
O=C(NCC1CCCO1)C1CCCN(S(=O)(=O)c2cc(Cl)ccc2Cl)C1 (stereo not given) | i | i | i | i | i
O=c1/c(=C\c2ccc(O)cc2)sc2n1C(c1ccccc1)C(c1ccccc1)=NN=2 (stereo not given) | i | i | i | i | 13*
CCOC(=O)c1c(C)[nH]c(C)c1S(=O)(=O)N1CCOCC1 | i | i | i | i | i
SMILES | MrgX1 agonist | MrgX1 antag | RGS4 act | RGS4 block | MrgX1 PAM
O=C(COc1cccc(Cl)c1)NNC(=S)Nc1ccccc1 | i | i | i | i | 8.7*
O=C(COc1ccc(Cl)cc1Cl)Nc1ccc(CN2CCOCC2)cc1 | i | i | i | i | i
COc1ccc(CC(=O)Nc2cccc(SC)c2)cc1OC | . | . | i | i | .
Cc1cc(/C=C2/C(=O)N(C)C(=S)N2C)ccc1N1CCCC1 | i | i | i | i | 7.6*
Cc1ccc2c(c1)N(C)/C(=C/c1cccc[n+]1C)S2 | i | -7.2* | -7.3* | i | i
CCCCCC[N+](C)(C)CC/C=C1/c2ccccc2Sc2ccc(Cl)cc21 | i | i | -9.5* | i | i
